ChEMBL document CHEMBL4814059, “Redefining the Histone Deacetylase Inhibitor Pharmacophore: High Potency with No Zinc Cofactor Interaction” (ACS Med Chem Lett, 2021)
Active and inactive are the calls of the source. The rule behind the calls is not given here.

Experiments:
[1] = biological target: T1, Class 1 histone deacetylase (Homo sapiens, UniProt Q13547+O15379+Q92769+Q9BY41); type: tissue-based; conditions: 2c4
Histone deacetylase 1 = Histone deacetylase 1 (Homo sapiens, UniProt Q13547); assay: Inhibition of recombinant human C-terminal FLAG-tagged HDAC1 expressed in human HEK293F cells using Fluor-de-lys substrate as substrate incubated for 3 hrs followed by substrate addition and measured after 60 mins by fluorescence based assay
Chain of Histone deacetylase 1 (Q13547 whole entry, the tested form may be a part): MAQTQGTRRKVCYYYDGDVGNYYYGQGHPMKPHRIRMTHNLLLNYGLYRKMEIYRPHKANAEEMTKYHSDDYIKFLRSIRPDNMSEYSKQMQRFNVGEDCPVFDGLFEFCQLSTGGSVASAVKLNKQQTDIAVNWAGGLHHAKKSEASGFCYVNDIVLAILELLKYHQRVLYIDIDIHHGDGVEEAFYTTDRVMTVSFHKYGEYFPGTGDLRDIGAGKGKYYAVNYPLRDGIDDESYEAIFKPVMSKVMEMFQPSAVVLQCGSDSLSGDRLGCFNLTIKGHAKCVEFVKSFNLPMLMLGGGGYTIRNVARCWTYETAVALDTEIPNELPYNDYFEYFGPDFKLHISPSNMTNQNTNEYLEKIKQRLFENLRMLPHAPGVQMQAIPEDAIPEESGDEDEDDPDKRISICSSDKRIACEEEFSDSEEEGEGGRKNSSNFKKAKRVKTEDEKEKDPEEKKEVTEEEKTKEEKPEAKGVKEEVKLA

Histone deacetylase 3 [2] = biological target: T2, Histone deacetylase 3 (Homo sapiens, UniProt O15379); assay: Inhibition of recombinant human FLAG-tagged HDAC3 expressed in human HEK293F cells co-expressing His6-tagged SMRT (1 to 899 residues) using Fluor-de-lys substrate as substrate incubated for 3 hrs followed by substrate addition and measured after 60 mins by fluorescence based assay
T2 sequence (O15379 whole entry, the tested form may be a part): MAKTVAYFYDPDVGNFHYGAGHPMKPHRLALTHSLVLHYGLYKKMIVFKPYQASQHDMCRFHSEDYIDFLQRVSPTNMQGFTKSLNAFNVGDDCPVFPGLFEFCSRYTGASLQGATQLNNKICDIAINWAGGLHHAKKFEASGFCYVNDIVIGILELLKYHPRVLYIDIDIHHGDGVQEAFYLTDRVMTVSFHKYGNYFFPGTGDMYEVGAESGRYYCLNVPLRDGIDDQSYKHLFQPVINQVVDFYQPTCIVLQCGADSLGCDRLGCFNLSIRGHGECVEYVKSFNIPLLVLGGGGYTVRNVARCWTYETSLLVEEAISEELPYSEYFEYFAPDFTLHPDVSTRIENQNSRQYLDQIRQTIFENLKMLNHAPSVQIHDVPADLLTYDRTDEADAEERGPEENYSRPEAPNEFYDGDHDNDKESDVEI

Histone deacetylase 2 = Histone deacetylase 2 (Homo sapiens, UniProt Q92769); assay: Inhibition of recombinant human C-terminal FLAG-tagged HDAC2 expressed in human HEK293F cells using Fluor-de-lys substrate as substrate incubated for 3 hrs followed by substrate addition and measured after 60 mins by fluorescence based assay
Chain of Histone deacetylase 2 (Q92769 whole entry): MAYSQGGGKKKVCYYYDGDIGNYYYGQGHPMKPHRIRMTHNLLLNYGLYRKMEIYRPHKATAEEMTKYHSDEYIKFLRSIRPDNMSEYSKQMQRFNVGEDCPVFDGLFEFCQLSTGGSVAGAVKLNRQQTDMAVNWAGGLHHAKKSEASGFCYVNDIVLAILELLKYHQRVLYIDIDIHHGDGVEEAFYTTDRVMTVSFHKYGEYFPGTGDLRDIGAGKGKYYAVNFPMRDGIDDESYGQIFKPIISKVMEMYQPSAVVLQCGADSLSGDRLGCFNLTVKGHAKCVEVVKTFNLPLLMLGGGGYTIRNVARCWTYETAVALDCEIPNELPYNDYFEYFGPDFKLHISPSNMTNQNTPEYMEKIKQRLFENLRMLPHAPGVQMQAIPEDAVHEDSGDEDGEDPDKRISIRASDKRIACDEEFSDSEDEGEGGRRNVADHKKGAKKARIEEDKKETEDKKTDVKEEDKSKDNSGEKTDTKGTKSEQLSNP

[3] = Fraction unbound in rat plasma; type: ADME, cell-free
Cytochrome P450 2C9 = Cytochrome P450 2C9 (Homo sapiens, UniProt P11712); assay: Inhibition of CYP2C9 in human liver microsomes assessed as reduction in 4'-hydroxy diclofenac level using diclofenac as substrate incubated for 10 mins by LC-MS/MS analysis; type: ADME
Chain of Cytochrome P450 2C9 (P11712 whole entry): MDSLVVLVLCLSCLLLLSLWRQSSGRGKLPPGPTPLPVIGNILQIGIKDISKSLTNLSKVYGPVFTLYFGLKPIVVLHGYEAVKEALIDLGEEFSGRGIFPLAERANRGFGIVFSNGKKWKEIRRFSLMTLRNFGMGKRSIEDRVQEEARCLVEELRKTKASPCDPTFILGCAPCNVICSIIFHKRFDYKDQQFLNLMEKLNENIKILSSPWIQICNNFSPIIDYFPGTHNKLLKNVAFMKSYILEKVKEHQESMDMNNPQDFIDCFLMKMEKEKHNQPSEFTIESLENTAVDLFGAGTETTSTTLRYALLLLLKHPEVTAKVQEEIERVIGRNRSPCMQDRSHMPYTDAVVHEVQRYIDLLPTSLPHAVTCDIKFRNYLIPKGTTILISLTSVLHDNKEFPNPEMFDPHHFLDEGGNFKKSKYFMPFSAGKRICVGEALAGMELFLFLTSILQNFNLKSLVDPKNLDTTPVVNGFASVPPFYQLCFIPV

[4] = biological target: T3, Nuclear receptor subfamily 1 group I member 2 (Homo sapiens, UniProt O75469); assay: Activation of PXR (unknown origin) expressed in human DPX2 cells co-expressing luciferase gene under control of CYP3A4 promoter assessed as induction of CYP3A4 transcriptional activity incubated for overnight by luminescence based analysis; type: ADME, cell-based
T3 sequence (O75469 whole entry): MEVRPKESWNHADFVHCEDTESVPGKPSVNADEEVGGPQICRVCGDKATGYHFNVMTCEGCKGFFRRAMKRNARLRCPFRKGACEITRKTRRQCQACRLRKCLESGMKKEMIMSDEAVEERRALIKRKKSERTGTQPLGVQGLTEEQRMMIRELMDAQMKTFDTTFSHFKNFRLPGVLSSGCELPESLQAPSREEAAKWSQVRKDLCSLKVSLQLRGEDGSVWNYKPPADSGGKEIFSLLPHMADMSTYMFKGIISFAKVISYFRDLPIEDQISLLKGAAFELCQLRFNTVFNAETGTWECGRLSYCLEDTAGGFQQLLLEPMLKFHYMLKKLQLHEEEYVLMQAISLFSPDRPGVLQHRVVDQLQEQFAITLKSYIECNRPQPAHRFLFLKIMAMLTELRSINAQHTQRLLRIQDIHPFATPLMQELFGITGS

[5] = biological target: 5-hydroxytryptamine receptor 2B (Homo sapiens, UniProt P41595); assay: Inhibition of human 5HT2B receptor
Chain of 5-hydroxytryptamine receptor 2B (P41595 whole entry): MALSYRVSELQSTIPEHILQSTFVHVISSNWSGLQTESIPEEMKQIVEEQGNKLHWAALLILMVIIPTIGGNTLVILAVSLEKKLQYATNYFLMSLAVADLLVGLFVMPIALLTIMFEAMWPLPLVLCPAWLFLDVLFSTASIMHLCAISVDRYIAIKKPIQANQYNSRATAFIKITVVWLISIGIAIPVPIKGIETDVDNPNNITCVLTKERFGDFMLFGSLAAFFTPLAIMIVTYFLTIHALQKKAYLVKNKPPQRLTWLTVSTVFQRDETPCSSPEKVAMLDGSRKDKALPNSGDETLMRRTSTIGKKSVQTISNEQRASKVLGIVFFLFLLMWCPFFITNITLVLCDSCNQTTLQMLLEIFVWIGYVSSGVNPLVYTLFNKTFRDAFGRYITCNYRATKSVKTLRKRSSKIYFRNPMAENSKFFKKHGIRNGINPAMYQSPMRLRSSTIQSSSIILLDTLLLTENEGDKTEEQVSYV
Procedure, shortened: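 Off-target selectivity screen of 115 receptor, enzyme and transporter binding and biochemical assays. Compound tested in duplicate at 10 μM.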

[6] = Half life in Wistar Han rat; type: ADME; conditions: in vivo
Histone deacetylase 3 [7] = biological target: T2, Histone deacetylase 3; assay: Inhibition of recombinant human FLAG-tagged HDAC3 expressed in human HEK293F cells co-expressing His6-tagged SMRT (1 to 899 residues) assessed as fast-on/fast-off kinetics inhibition using Fluor-de-lys substrate as substrate by fluorescence based analysis
[8] = Genotoxicity in Salmonella typhimurium TA98 in presence of liver S9 fraction by Ames test; type: toxicity, subcellular; conditions: salmonella enterica subsp. enterica serovar typhimurium
Procedure, shortened: (§1)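 Exploratory, non-GLP Ames mutagenicity test run on a 3-strain panel.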

[9] = Oral bioavailability in Wistar Han rat; type: ADME, organism-based; conditions: in vivo
[10] = Plasma clearance in Wistar Han rat; type: ADME
[11] = biological target: T1, Class 1 histone deacetylase; assay: Inhibition of class 1 HDAC in quiescent human primary T-cell model of VSV-G pseudotyped HIV-1 latency assessed as reactivation of HIV latency incubated for 24 hrs in presence of 10% FBS by NanoGlo luciferase assay; type: tissue-based
[12] = Genotoxicity in Salmonella typhimurium TA1535 in presence of liver S9 fraction by Ames test; type: toxicity, subcellular; conditions: salmonella enterica subsp. enterica serovar typhimurium
Procedure, shortened: as §1

[13] = biological target: T1, Class 1 histone deacetylase; assay: Ratio of IC50 for inhibition of class 1 HDAC in human Jurkat 2C4 model of HIV latency in presence of 5% heat inactivated NHS to IC50 for inhibition of class 1 HDAC in human Jurkat 2C4 model of HIV latency in presence of 0.1% heat inactivated NHS by Steady-Glo luciferase assay
Procedure, shortened: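 Latent HIV luciferase-reporter Jurkat cells were treated with compound and latency reversal was read as increased luminescence. […] Values are means of at least two measurements.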

[14] = Genotoxicity in Salmonella typhimurium TA100 in presence of liver S9 fraction by Ames test; type: toxicity, subcellular; conditions: salmonella enterica subsp. enterica serovar typhimurium
Procedure, shortened: as §1

[15] = biological target: T1, Class 1 histone deacetylase; assay: Inhibition of class 1 HDAC in human Jurkat 2C4 model of HIV latency assessed as reactivation of HIV latency incubated for 18 to 24 hrs in presence of 5% heat inactivated NHS by Steady-Glo luciferase assay; type: tissue-based
Histone deacetylase 3 [16] = biological target: T2, Histone deacetylase 3; assay: Inhibition of recombinant human FLAG-tagged HDAC3 expressed in human HEK293F cells co-expressing His6-tagged SMRT (1 to 899 residues) assessed as rapid dissociation inhibition using Fluor-de-lys substrate as substrate measured after compound dilution by jump dilution based analysis

T1 sequence (O15379 whole entry, looked up): as the sequence (O15379 whole entry, the tested form may be a part) above
T1 sequence (Q13547 whole entry, looked up): as the sequence (Q13547 whole entry, the tested form may be a part) above
T1 sequence (Q92769 whole entry, looked up): as the sequence (Q92769 whole entry) above
T1 sequence (Q9BY41 whole entry, looked up): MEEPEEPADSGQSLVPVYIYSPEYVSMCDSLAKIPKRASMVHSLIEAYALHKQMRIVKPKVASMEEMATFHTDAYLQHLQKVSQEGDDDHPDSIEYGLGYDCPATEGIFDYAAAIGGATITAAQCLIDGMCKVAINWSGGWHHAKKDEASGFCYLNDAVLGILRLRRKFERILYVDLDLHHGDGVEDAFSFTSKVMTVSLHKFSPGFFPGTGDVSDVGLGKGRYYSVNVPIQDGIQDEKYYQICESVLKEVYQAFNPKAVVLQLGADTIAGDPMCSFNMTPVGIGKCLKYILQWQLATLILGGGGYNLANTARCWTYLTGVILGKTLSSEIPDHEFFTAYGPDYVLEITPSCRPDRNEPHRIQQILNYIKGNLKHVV

| Compound | IC50 [1] [nM] | IC50 (Histone deacetylase 1) [nM] | IC50 (Histone deacetylase 3 [2]) [nM] | IC50 (Histone deacetylase 2) [nM] | Fu [3] | IC50 (Cytochrome P450 2C9) [nM] | EC50 [4] [nM] | further results |
| --- | --- | --- | --- | --- | --- | --- | --- | --- |
| CCCCCCCC[C@H](NC(=O)C1CN(C)C1)c1ncc(-c2cc3ccccc3nc2OC)[nH]1 | > 40000 | 18000 | 5200 | > 50000 | – | – | – | – |
| O=C(CCCCCCC(=O)Nc1ccccc1)NO [VORINOSTAT] | – | – | – | – | 0.75 | – | – | – |
| CCCC[C@H](NC(=O)[C@H](C)c1c(C)[nH]c2ccc(OC)cc12)c1ncc(-c2cc3ccccc3nc2OC)[nH]1 | 300 | 47 | 210 | 120 | – | 2900 | 2900 | – |
| COc1nc2ccccc2cc1-c1cnc([C@H](C)NC(=O)C2CN(C)C2)[nH]1 | > 40000 | > 50000 | > 50000 | > 50000 | – | – | – | – |
| CCCC[C@H](NC(=O)[C@H](CN)c1c(C)[nH]c2ccc(OC)cc12)c1ncc(-c2cc3ccccc3nc2OC)[nH]1 | – | – | – | – | < 0.0001 | – | – | – |
| CCC[C@H](NC(=O)C1CN(C)C1)c1ncc(-c2cc3ccccc3nc2OC)[nH]1 | 11000 | 390 | 300 | 3400 | – | – | – | – |
| CCCC[C@H](NC(=O)Cc1c[nH]c2ccccc12)c1ncc(-c2cc3ccccc3nc2OC)[nH]1 | 40000 | 770 | 340 | 2700 | – | 3400 | 4400 | – |
| CCCCC[C@H](NC(=O)C1CN(C)C1)c1ncc(-c2cc3ccccc3nc2OC)[nH]1 | > 40000 | 4700 | 3500 | > 17000 | – | – | – | – |
| CC[C@H](NC(=O)C1CN(C)C1)c1ncc(-c2cc3ccccc3nc2OC)[nH]1 | > 40000 | 23000 | 28000 | > 50000 | – | – | – | – |
| CCC(=O)CCCCC[C@H](NC(=O)C1CN(C)C1)c1ncc(-c2cc3ccccc3nc2OC)[nH]1 | – | – | – | – | 0.0574 | – | – | – |
| CCCC[C@H](NC(=O)[C@H](C)c1c(C)[nH]c2ccc(O)cc12)c1ncc(-c2cc3ccccc3nc2OC)[nH]1 | 240 | 37 | 55.2 | 87 | 0.0006 | 2500 | 1900 | IC50 [5]: < 1000 nM; half-life [6]: 1.2 h; inhibition (Histone deacetylase 3 [7]): Active; Activity [8]: Non-Toxic; F [9]: 26%; clearance [10]: 25 mL/min/kg; IC50 [11]: 2100 nM; Activity [12]: Non-Toxic; Ratio IC50 [13]: 10; Activity [14]: Non-Toxic; IC50 [15]: 3200 nM; inhibition (Histone deacetylase 3 [16]): Active |
| CCCC[C@H](NC(=O)Cc1c[nH]c2ccc(OC)cc12)c1ncc(-c2cc3ccccc3nc2OC)[nH]1 | 860 | 250 | 360 | 500 | – | 1600 | 2500 | – |
| O=C(/C=C/c1cccc(S(=O)(=O)Nc2ccccc2)c1)NO [BELINOSTAT] | – | – | – | – | 0.138 | – | – | – |
| COc1nc2ccccc2cc1-c1cnc(CNC(=O)C2CN(C)C2)[nH]1 | – | – | 15000 | > 50000 | – | – | – | – |
| CCCC[C@H](NC(=O)C1CN(C)C1)c1ncc(-c2cc3ccccc3nc2OC)[nH]1 | 17000 | 280 | 160 | 750 | – | 50000 | > 30000 | inhibition (Histone deacetylase 3 [7]): Active; Activity [8]: Non-Toxic; Activity [12]: Non-Toxic; Activity [14]: Non-Toxic; inhibition (Histone deacetylase 3 [16]): Active |
| CCCC[C@H](NC(=O)[C@H](CN)c1c(C)[nH]c2ccc(O)cc12)c1ncc(-c2cc3ccccc3nc2OC)[nH]1 | 1300 | 2 | 4.7 | 5 | < 0.0001 | > 50000 | > 30000 | IC50 [11]: 4500 nM; IC50 [15]: 7400 nM |
